# Test results: ChEMBL document CHEMBL3351386, “Multidrug resistance (MDR) reversers: High activity and efficacy in a series of asymmetrical N,N-bis(alkanol)amine aryl esters” (Eur J Med Chem, 2014)
# Legend:
# Type in all cases: cell-based
# [1] = Modulatory activity at P-gp in human K562/DOX cells assessed as increase in nuclear concentration of pirarubicin by spectrofluorometric assay; details: K562/Adr, read-out: I50
# K562 [2] = assay: Intrinsic cytotoxicity against human K562 cells at 0.1 to 3 uM after 72 hrs by MTT assay; details: k562, 72 h
# Procedure, shortened: (§1)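 K562 parental and P-gp-overexpressing K562/DOX cells, exponential phase (3 × 10⁵ cells/mL), seeded at 3000 cells/well. Test compounds alone at 0.1, 1.0 or 3.0 µM, without doxorubicin. Incubated 37 °C, 5% CO₂, 72 h. MTT added, further 3 h incubation, formazan crystals inspected microscopically.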
# K562 [3] = assay: Intrinsic cytotoxicity against doxorubicin-resistant human K562 cells at 3 uM after 72 hrs by MTT assay; details: k562, 72 h; procedure, shortened: as §1
# [4] = target: ATP-dependent translocase ABCB1 (Homo sapiens, UniProt P08183); assay: Modulatory activity at P-gp in doxorubicin-resistant human K562 cells assessed as MDR-reversing activity by measuring doxorubicin-induced cell mortality after 72 hrs by MTT assay relative to untreated control; details: k562, 72 h
# Procedure, shortened: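 K562/DOX (P-gp-overexpressing, doxorubicin-resistant) cells in exponential growth were seeded at 3000 cells/well. Doxorubicin was given alone or with modulator at 0.1, 1.0 or 3.0 µM, and incubated 72 h at 37 °C in 5% CO2. Viability was read by MTT with a further 3 h incubation. Reversal fold is the doxorubicin IC50 without modulator divided by the IC50 with modulator. Values are the mean of ≥3 determinations, each with quadruplicate cultures.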
# Sequence of ATP-dependent translocase ABCB1 (P08183 whole entry): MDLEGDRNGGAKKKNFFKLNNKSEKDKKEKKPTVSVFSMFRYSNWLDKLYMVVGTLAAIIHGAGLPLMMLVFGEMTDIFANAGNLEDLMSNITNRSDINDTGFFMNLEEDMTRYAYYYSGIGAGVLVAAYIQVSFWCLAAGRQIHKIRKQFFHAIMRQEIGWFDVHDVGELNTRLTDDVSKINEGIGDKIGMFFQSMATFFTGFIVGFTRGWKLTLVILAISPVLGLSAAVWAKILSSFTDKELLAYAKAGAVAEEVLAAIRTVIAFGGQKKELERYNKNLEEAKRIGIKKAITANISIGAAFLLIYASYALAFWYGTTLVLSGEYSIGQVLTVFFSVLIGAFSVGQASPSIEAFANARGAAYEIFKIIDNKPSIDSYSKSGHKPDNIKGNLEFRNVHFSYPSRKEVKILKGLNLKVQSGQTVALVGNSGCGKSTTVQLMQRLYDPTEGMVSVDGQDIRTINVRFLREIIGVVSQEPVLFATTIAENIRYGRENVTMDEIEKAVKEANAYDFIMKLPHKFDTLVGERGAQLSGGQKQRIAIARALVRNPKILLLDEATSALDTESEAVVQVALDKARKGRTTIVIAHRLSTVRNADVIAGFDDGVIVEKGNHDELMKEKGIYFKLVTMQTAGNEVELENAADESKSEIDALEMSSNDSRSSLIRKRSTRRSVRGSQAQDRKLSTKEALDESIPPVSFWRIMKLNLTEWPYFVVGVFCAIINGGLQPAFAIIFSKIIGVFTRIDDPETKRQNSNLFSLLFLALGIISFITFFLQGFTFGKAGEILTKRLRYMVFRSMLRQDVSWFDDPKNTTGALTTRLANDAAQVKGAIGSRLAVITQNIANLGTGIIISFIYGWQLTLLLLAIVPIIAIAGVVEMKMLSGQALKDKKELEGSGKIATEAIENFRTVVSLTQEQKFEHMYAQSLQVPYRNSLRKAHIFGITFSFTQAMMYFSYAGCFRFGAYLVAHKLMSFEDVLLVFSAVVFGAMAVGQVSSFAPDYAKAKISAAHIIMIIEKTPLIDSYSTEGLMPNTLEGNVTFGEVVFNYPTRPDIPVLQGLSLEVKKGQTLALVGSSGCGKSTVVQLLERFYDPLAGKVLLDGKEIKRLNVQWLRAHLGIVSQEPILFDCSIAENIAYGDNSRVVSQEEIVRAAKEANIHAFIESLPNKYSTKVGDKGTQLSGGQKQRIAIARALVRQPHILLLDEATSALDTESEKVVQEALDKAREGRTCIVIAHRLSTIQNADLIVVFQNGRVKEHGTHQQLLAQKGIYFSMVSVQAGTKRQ
Structure (SMILES),IC50 [1] [nM],further results
COc1cc(/C=C/C(=O)OCCCN(C)CCCCCOC(=O)C2c3ccccc3-c3ccccc32)cc(OC)c1OC,350,
COc1ccc2nccc(C(=O)OCCCCCN(C)CCCCCOC(=O)/C=C/c3cc(OC)c(OC)c(OC)c3)c2c1,750,
COc1cc(C#CC(=O)OCCCN(C)CCCOC(=O)c2cc(OC)c(OC)c(OC)c2)cc(OC)c1OC,1000,
COc1cc(/C=C/C(=O)OCCCCN(C)CCCCOC(=O)c2c3ccccc3cc3ccccc23)cc(OC)c1OC,70,Activity (K562 [2]): Non-toxic; Activity (K562 [3]): <= 20%; mortality [4]: 100%
C=C[C@@H]1CN2CC[C@H]1C[C@H]2[C@H](OCC(=O)OCCCN(C)CCCOC(=O)/C=C/c1cc(OC)c(OC)c(OC)c1)c1ccnc2ccc(OC)cc12,5060,
C=C[C@@H]1CN2CC[C@H]1C[C@H]2[C@@H](OCC(=O)OCCCN(C)CCCOC(=O)/C=C/c1cc(OC)c(OC)c(OC)c1)c1ccnc2ccc(OC)cc12,4790,
COc1ccc2nccc(C(=O)OCCCN(C)CCCOC(=O)/C=C/c3cc(OC)c(OC)c(OC)c3)c2c1,880,
C=C[C@@H]1CN2CC[C@H]1C[C@H]2[C@@H](OCC(=O)OCCCCCN(C)CCCCCOC(=O)/C=C/c1cc(OC)c(OC)c(OC)c1)c1ccnc2ccc(OC)cc12,2650,
COc1cc(/C=C/C(=O)OCCCN(C)CCCOC(=O)C2c3ccccc3-c3ccccc32)cc(OC)c1OC,500,
C=C[C@@H]1CN2CC[C@H]1C[C@H]2[C@H](OCC(=O)OCCCCCN(C)CCCCCOC(=O)/C=C/c1cc(OC)c(OC)c(OC)c1)c1ccnc2ccc(OC)cc12,3430,
COc1cc(/C=C/C(=O)OCCCCN(C)CCCCOC(=O)c2cc(OC)c(OC)c(OC)c2)cc(OC)c1OC,1530,
COc1cc(C#CC(=O)OCCCCCN(C)CCCCCOC(=O)c2c3ccccc3cc3ccccc23)cc(OC)c1OC,340,
COc1cc(C#CC(=O)OCCCCN(C)CCCCOC(=O)c2cc(OC)c(OC)c(OC)c2)cc(OC)c1OC,1030,
COc1cc(C#CC(=O)OCCCCCN(C)CCCCCOC(=O)c2cc(OC)c(OC)c(OC)c2)cc(OC)c1OC,290,
COc1cc(C#CC(=O)OCCCN(C)CCCOC(=O)c2c3ccccc3cc3ccccc23)cc(OC)c1OC,700,
COc1cc(C#CC(=O)OCCCCCN(C)CCCOC(=O)c2cc(OC)c(OC)c(OC)c2)cc(OC)c1OC,310,
COc1cc(/C=C/C(=O)OCCCCCN(C)CCCOC(=O)c2c3ccccc3cc3ccccc23)cc(OC)c1OC,40,Activity (K562 [2]): Non-toxic; Activity (K562 [3]): <= 20%; mortality [4]: 100%

# The next lines start with results.
IC50 [1] [nM],Structure (SMILES),further results
100,COc1cc(C#CC(=O)OCCCCCN(C)CCCOC(=O)c2c3ccccc3cc3ccccc23)cc(OC)c1OC,
190,COc1cc(/C=C/C(=O)OCCCCCN(C)CCCOC(=O)C2c3ccccc3-c3ccccc32)cc(OC)c1OC,
270,COc1cc(/C=C/C(=O)OCCCN(C)CCCCCOC(=O)c2cc(OC)c(OC)c(OC)c2)cc(OC)c1OC,
40,COc1cc(/C=C/C(=O)OCCCN(C)CCCCCOC(=O)c2c3ccccc3cc3ccccc23)cc(OC)c1OC,Activity (K562 [2]): Non-toxic; Activity (K562 [3]): <= 20%
260,COc1cc(C#CC(=O)OCCCN(C)CCCCCOC(=O)c2cc(OC)c(OC)c(OC)c2)cc(OC)c1OC,
120,COc1cc(/C=C/C(=O)OCCCCCN(C)CCCOC(=O)c2cc(OC)c(OC)c(OC)c2)cc(OC)c1OC,
100,COc1cc(C#CC(=O)OCCCCN(C)CCCCOC(=O)c2c3ccccc3cc3ccccc23)cc(OC)c1OC,
110,COc1cc(C#CC(=O)OCCCN(C)CCCCCOC(=O)c2c3ccccc3cc3ccccc23)cc(OC)c1OC,
110,COc1cc(/C=C/C(=O)OCCCCN(C)CCCCOC(=O)C2c3ccccc3-c3ccccc32)cc(OC)c1OC,
